Experimental data reported in ChEMBL document CHEMBL1177835, “A note to the biological activity of benzoxazine derivatives containing the thioxo group” (Eur J Med Chem, 2010).
Converted amounts (≈) assume the structure as drawn.

Key:
Mycobacterium kansasii [1] = test: Antimycobacterial activity against Mycobacterium kansasii 6509/96 after 21 days by microdilution method; type: functional; settings: 6509/96, 504 h
Summary of the method: (§1)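 Dilution micromethod for MIC; compounds added to medium as DMSO solutions. Each strain also inoculated onto Löwenstein–Jensen medium to control inoculum sterility and growth. Strain 6509/96 is a clinical isolate; CNCTC strains from the Czech national type culture collection.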

Mycobacterium avium [2] = test: Antimycobacterial activity against Mycobacterium avium CNCTC My 330/88 after 21 days by microdilution method; type: functional; settings: CNCTC My 330/88, 504 h
Summary of the method: (§2)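 MIC determined by a dilution micromethod. Strains came from the Czech National Collection of Type Cultures, Prague. Compounds were added to the medium as DMSO solutions. Each inoculum was also plated in parallel on Löwenstein–Jensen medium to check its sterility and growth. The M. avium strain is identical with ATCC 25291 and resistant to INH.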

[3] = tested on: Mycobacterium tuberculosis; test: Antimycobacterial activity against Mycobacterium tuberculosis CNCTC My 331/88 after 14 days by microdilution method; type: functional; settings: CNCTC My 331/88, 336 h; summary of the method: as §2
Mycobacterium kansasii [4] = test: Antimycobacterial activity against Mycobacterium kansasii CNCTC My 235/80 after 14 days by microdilution method; type: functional; settings: CNCTC My 235/80, 336 h; summary of the method: as §1
HeLa = test: Cytotoxicity against human HeLa cells after 72 hrs by using methylene blue staining; type: functional, cell-based
Summary of the method: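 HeLa cells in RPMI 1640 with supplements, preincubated 48 h without compound. Compound dilutions were then applied to subconfluent monolayers for 72 h at 37 °C, 5% CO2. Cells were glutaraldehyde-fixed, stained with 0.05% methylene blue, eluted with 0.33 N HCl and read at OD 660 nm. CC50 taken at 50% intersection versus negative control.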

Mycobacterium avium [5] = test: Antimycobacterial activity against Mycobacterium avium CNCTC My 330/88 after 14 days by microdilution method; type: functional; settings: CNCTC My 330/88, 336 h; summary of the method: as §2
Mycobacterium kansasii [6] = test: Antimycobacterial activity against Mycobacterium kansasii 6509/96 after 14 days by microdilution method; type: functional; settings: 6509/96, 336 h; summary of the method: as §1
[7] = tested on: Mycobacterium tuberculosis; test: Antimycobacterial activity against Mycobacterium tuberculosis CNCTC My 331/88 after 21 days by microdilution method; type: functional; settings: CNCTC My 331/88, 504 h; summary of the method: as §2
HUVEC = test: Antiproliferative activity against HUVEC after 72 hrs by using methylene blue staining; type: cell-based; settings: human
Summary of the method: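 HUVEC in culture medium with ultraglutamine, gentamicin, 10% heat-inactivated FBS, 37 °C. Harvested in log phase by trypsinization; about 10,000 cells/well. Compounds in DMSO, diluted in DMEM, incubated 72 h at 37 °C, 5% CO2. Cells then glutaraldehyde-fixed, stained with 0.05% methylene blue for 15 min, eluted with 0.33 N HCl, OD 660 nm. GI50 taken at 50% intersection versus untreated control.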

K562 = test: Antiproliferative activity against human K562 cells after 72 hrs by celltiter-blue assay; type: functional, cell-based
Summary of the method: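 K-562 grown in RPMI 1640 with ultraglutamine, gentamicin, 10% heat-inactivated FBS at 37 °C; about 10,000 cells/well. Compounds dissolved in DMSO and diluted in DMEM, incubated 72 h at 37 °C, 5% CO2. Viability read by CellTiter-Blue resazurin reduction. GI50 taken where the dose-response curve crosses 50% of untreated control.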

Mycobacterium kansasii [8] = test: Antimycobacterial activity against Mycobacterium kansasii CNCTC My 235/80 after 21 days by microdilution method; type: functional; settings: CNCTC My 235/80, 504 h; summary of the method: as §1

**Q.** With `O=c1oc2c(Cl)cc(Cl)cc2c(=O)n1Cc1ccc(Cl)c(Cl)c1` as the molecule, how does the MIC (Mycobacterium kansasii [1]) read?
**A.** 125 µM (≈ 48.9 µg/mL)

**Q.** What about the MIC (Mycobacterium avium [2]) of the same molecule?
**A.** 125 µM (≈ 48.9 µg/mL)

**Q.** What about the MIC [3] of the same molecule?
**A.** 62.5 µM (≈ 24.4 µg/mL)

**Q.** What about the MIC (Mycobacterium kansasii [4]) of the same molecule?
**A.** 125 µM (≈ 48.9 µg/mL)

**Q.** What about the Activity (HeLa) of the same molecule?
**A.** Toxic

**Q.** And the MIC (Mycobacterium avium [5])?
**A.** 125 µM (≈ 48.9 µg/mL)

**Q.** And the MIC (Mycobacterium kansasii [6])?
**A.** 125 µM (≈ 48.9 µg/mL)

**Q.** What about the MIC [7] of the same molecule?
**A.** 125 µM (≈ 48.9 µg/mL)

**Q.** What about the Activity (HUVEC) of the same molecule?
**A.** Toxic

**Q.** What about the Activity (K562) of the same molecule?
**A.** Toxic

**Q.** And the MIC (Mycobacterium kansasii [8])?
**A.** 125 µM (≈ 48.9 µg/mL)
